Wee1 degr inh: Wee1 degradation inhibitors, primary screen, cell-based, HeLa, Wee1K328M-luciferase, luminescence. Wee1-like protein kinase (Homo sapiens), P30291. AID 1321, 2008. reporter increase, % at 5 µM. actives 1.2% (n = 220,000). HeLa Luc-Wee1K328M stability; 100% = proteasome inhibitor MG132 effect;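 active = activation above the mean of all tested compounds plus 3 SD, set per screening run, cut at about 8.8% in these data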;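 also: cells exposed to compound for 20 h before luminescence read; 0% = DMSO alone and 100% = MG132 at 30 µM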
TbHK1 inh: Trypanosoma brucei hexokinase 1 inhibitors, primary screen, biochemical, G6PDH-coupled NADH absorbance, MLSCN library. hexokinase 1 [Trypanosoma brucei]. recombinant TbHK1, G6PDH-coupled NADH A340. inhibition, % at 10 µM. actives 0.11% (n = 220,000);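 active = inhibition of 50% or more in the single-dose primary screen; inactive = inhibition below 50%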
14-3-3 Bad inh: inhibitors of 14-3-3 zeta/Bad binding, primary screen, biochemical, TR-FRET, bovine 14-3-3 zeta; 14-3-3 protein zeta/delta (Bos taurus), P63103; TR-FRET 14-3-3zeta/Dy647-pBad peptide displacement, 1 h; inhibition, % at 21.7 µM; actives 0.71% (n = 220,000);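 active = inhibition above about 70%, limit read from the data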;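 also: 0% = full 14-3-3 plus peptide FRET controls and 100% = background without 14-3-3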
Hck-Nef inh: inhibitors of Nef-activated human Hck kinase, primary screen, biochemical, Z-Lyte FRET, 384-well, Hck-YEEI | AID 463187, 2010 | Recombinant Hck-YEEI plus Nef, Z-Lyte FRET kinase assay | inhibition, % at 20 µM | Tyrosine-protein kinase HCK (Homo sapiens), P08631 | actives 0.68% (n = 220,000);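 active = Hck-Nef kinase inhibition above about 50%, limit read from the data; inactive = inhibition below that limit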;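 also: 0% = DMSO with Hck plus Nef and 100% = Hck alone without Nef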
Target sequence (P08631 whole entry, looked up): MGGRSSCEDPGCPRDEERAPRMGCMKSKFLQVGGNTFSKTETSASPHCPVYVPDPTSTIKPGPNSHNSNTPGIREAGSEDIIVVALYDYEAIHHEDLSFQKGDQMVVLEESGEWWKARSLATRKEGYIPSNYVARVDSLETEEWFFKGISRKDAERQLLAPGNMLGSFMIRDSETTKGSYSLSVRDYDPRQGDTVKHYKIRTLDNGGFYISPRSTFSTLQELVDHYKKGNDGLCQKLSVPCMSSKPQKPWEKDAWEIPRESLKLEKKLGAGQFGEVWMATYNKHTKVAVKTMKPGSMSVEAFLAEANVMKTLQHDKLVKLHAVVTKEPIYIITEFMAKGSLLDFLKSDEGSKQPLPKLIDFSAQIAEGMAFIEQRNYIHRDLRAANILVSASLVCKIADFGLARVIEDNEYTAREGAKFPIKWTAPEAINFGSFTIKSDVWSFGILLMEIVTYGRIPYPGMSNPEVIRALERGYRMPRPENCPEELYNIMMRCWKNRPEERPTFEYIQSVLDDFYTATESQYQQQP
Mdm2 ligase inh: MDM2-luciferase reporter signal enhancers, primary screen, MDM2 E3 ligase inhibitor project, cell-based, luminescence, 1536-well; E3 ubiquitin-protein ligase Mdm2 (Homo sapiens), Q00987; cell-based MDM2 ubiquitination luciferase reporter, 2 h; 0 = plate control, 100 = twice control, blank-subtracted; signal enhancement, % at 5 µM; actives 0.11% (n = 210,000);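 active = signal enhancement of 30% or more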;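 also: luminescence tracks abundance of the self-degrading MDM2-luciferase fusion protein; higher signal means inhibition of MDM2 E3 ligase activity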
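Buffer or medium: Cells held in DMEM | Assay system: Stable mammalian line carrying autodegrading MDM2–luciferase fusion reporter | Quantity: 2000 cells/well | Times: 4 h settle plus 2 h compound, 37 °C | Doses: One concentration, 5 µM, with 0.2% DMSO | Technique: Luminescence with SteadyLite reagent, 15 min at room temperature | Benchmarks: Plate controls and plate blanks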
The depositor's hits bear a star; [ ] = remark or other dose. Shown are actives, neighbours in structure and some others; about 2.7% of the full set was active somewhere.

For COCC(C)NC(=O)CCc1nnc(C2(c3ccc(Cl)cc3)CCC2)o1 (stereo not given) the results were Wee1 degr inh 8.9*, TbHK1 inh 0, 14-3-3 Bad inh -11, Hck-Nef inh 8 and Mdm2 ligase inh -5.
Screening O=C(NCCCn1ccnc1)C1CC2CCC1C2 (stereo not given) returned Wee1 degr inh 2, TbHK1 inh -5, 14-3-3 Bad inh -10, Hck-Nef inh 0 and Mdm2 ligase inh -16.
O=C(/C=C/c1ccccc1)Nc1ccc(N2CCCCC2)cc1 was read as Wee1 degr inh 9.0*, TbHK1 inh -5, 14-3-3 Bad inh 29, Hck-Nef inh 6 and Mdm2 ligase inh 5.
Screening Cc1oc2cc3oc(=O)c4c(c3cc2c1C)CCC4 returned Wee1 degr inh 5, TbHK1 inh 5, 14-3-3 Bad inh 4, Hck-Nef inh 1 and Mdm2 ligase inh -4.
Screening C=CCc1ccc(O)c(-c2cc(CC=C)ccc2O)c1 returned Wee1 degr inh 10*, TbHK1 inh -4, 14-3-3 Bad inh 2, Hck-Nef inh 9 and Mdm2 ligase inh 9.
For Cc1c(O)ccc(C(=O)COc2ccc(F)cc2)c1O the results were Wee1 degr inh 10*, TbHK1 inh -13, 14-3-3 Bad inh -6, Hck-Nef inh -3 and Mdm2 ligase inh -7.
Screening Cc1ccnc(NS(=O)(=O)c2ccc(NC(=O)C34CC5CC(CC(C5)C3)C4)cc2)n1 returned Wee1 degr inh -3, TbHK1 inh 1, 14-3-3 Bad inh -5, Hck-Nef inh -2 and Mdm2 ligase inh -10.
NC(=O)CSc1nnc(-c2cccc(S(=O)(=O)N3CCCCC3)c2)o1 was read as Wee1 degr inh 1, TbHK1 inh -7, 14-3-3 Bad inh 84*, Hck-Nef inh 15 and Mdm2 ligase inh -12.
`O=C(/C=C/c1ccc([N+](=O)[O-])cc1)Nc1ncc([N+](=O)[O-])s1` gave Wee1 degr inh 22*, TbHK1 inh -7, 14-3-3 Bad inh 18, Hck-Nef inh 10 and Mdm2 ligase inh -62.
For COc1ccc(C(=O)NC(NC(=O)c2ccc(OC)c(OC)c2)c2ccccc2F)cc1OC the results were Wee1 degr inh 9.9*, TbHK1 inh -5, 14-3-3 Bad inh -6, Hck-Nef inh -5 and Mdm2 ligase inh 2.
Screening Cn1c(=O)[nH]c(=O)c2c1nc(N1CCCCCC1)n2CCSc1nc2ccccc2[nH]1 returned Wee1 degr inh 11*, TbHK1 inh -2, 14-3-3 Bad inh 5, Hck-Nef inh 0 and Mdm2 ligase inh -3.
COc1ccc(C(=O)n2cc(C(=O)c3cc(C)ccc3O)cn2)cc1 was read as Wee1 degr inh -1, TbHK1 inh -1, 14-3-3 Bad inh -6, Hck-Nef inh 30 and Mdm2 ligase inh 1.
CCn1nc(C)c(CN2CCc3c([nH]c4ccccc34)C2c2ccc(F)c(OC)c2)c1C (stereo not given) was read as Wee1 degr inh 0, TbHK1 inh -14, 14-3-3 Bad inh -2, Hck-Nef inh 6 and Mdm2 ligase inh -12.
`COc1ccc(CNc2ccccc2SC)cc1OC` gave Wee1 degr inh 0, TbHK1 inh -9, 14-3-3 Bad inh 74*, Hck-Nef inh -1 and Mdm2 ligase inh -11.
For COc1ccccc1N(C)S(=O)(=O)c1ccc(C(=O)OCC(=O)N(C(C)C)C(C)C)cc1 the results were Wee1 degr inh -4, TbHK1 inh -5, 14-3-3 Bad inh -10, Hck-Nef inh 1 and Mdm2 ligase inh -8.
Screening Cc1nc(SCc2c(F)cccc2Cl)n[nH]1 returned Wee1 degr inh 0, TbHK1 inh 3, 14-3-3 Bad inh 85*, Hck-Nef inh 1 and Mdm2 ligase inh 1.
For Cc1cc2c(C)cc(=O)oc2c2c1NCCC2 the results were Wee1 degr inh -1, TbHK1 inh -19, 14-3-3 Bad inh 2, Hck-Nef inh 97* and Mdm2 ligase inh -2.
`CCC(=O)c1ccc(OCC(=O)OCC(=O)Nc2sccc2C(N)=O)cc1` gave Wee1 degr inh -1, TbHK1 inh 4, 14-3-3 Bad inh 8, Hck-Nef inh 31 and Mdm2 ligase inh -1.
For COc1ccc2nc(COC(=O)c3ccco3)c(C(C)=O)[n+]([O-])c2c1 the results were Wee1 degr inh -2, TbHK1 inh 0, 14-3-3 Bad inh 86*[fluorescence artefact?], Hck-Nef inh 6 and Mdm2 ligase inh -8.
Screening NCCc1c(-c2ccccc2)n(-c2ccccc2)c2ccccc12 returned Wee1 degr inh 2, TbHK1 inh 22, 14-3-3 Bad inh -4, Hck-Nef inh 7 and Mdm2 ligase inh -5.
Screening COC(=O)CSc1ccc(S(=O)(=O)N2CCOCC2)cc1[N+](=O)[O-] returned Wee1 degr inh 9.3*, TbHK1 inh -5, 14-3-3 Bad inh 6, Hck-Nef inh 1 and Mdm2 ligase inh -15.
COc1ccc2nc(C)cc(SCC(=O)N/N=C/c3ccccc3)c2c1 was read as Wee1 degr inh -1, TbHK1 inh 7, 14-3-3 Bad inh 24, Hck-Nef inh 13 and Mdm2 ligase inh -18.
`COc1ccc(NC2c3ncccc3C(=O)N2Cc2ccccc2)c(OC)c1` (stereo not given) gave Wee1 degr inh 5, TbHK1 inh -10, 14-3-3 Bad inh 25, Hck-Nef inh 8 and Mdm2 ligase inh -9.
`O=C(c1cccc(Cl)c1)N1CCN(Cc2ccncc2)CC1` gave Wee1 degr inh 1, TbHK1 inh 0, 14-3-3 Bad inh 25, Hck-Nef inh -2 and Mdm2 ligase inh -5.
`O=C1OC(N2CCN(C(=O)c3ccco3)CC2)c2ccccc21` (stereo not given) gave Wee1 degr inh -1, TbHK1 inh 1, 14-3-3 Bad inh -3, Hck-Nef inh 2 and Mdm2 ligase inh -12.
NS(=O)(=O)c1ccc(NC(=O)COC(=O)C2CC(=O)N(Cc3ccccc3)C2)cc1 (stereo not given) was read as Wee1 degr inh -1, TbHK1 inh 3, 14-3-3 Bad inh 0, Hck-Nef inh 8 and Mdm2 ligase inh -2.
`O=C(CN1CCOCC1)n1c2ccccc2c2ccccc21` gave Wee1 degr inh -2, TbHK1 inh 1, 14-3-3 Bad inh 75*, Hck-Nef inh 1 and Mdm2 ligase inh -12.
COc1cccc(OC)c1OCCCN1CCOCC1 was read as Wee1 degr inh -1, TbHK1 inh 3, 14-3-3 Bad inh 45, Hck-Nef inh 5 and Mdm2 ligase inh 8.

Screening data from PubChem.
